In paper PMC12780024 (Nature Communications, 2025):
Square brackets hold non-standard residues; d marks the D form. Ends that are not written are not given here. Hyp = O=C(O)[C@@H]1C[C@@H](O)CN1

How the values were obtained:
Arabidopsis leaves = assay: Time-resolved stomatal conductance; format: in vivo, Arabidopsis thaliana
How it was run: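 Plants grown in short days (10/14 h) at 22 °C. Detached leaves equilibrated in an LI-6800 chamber until gsw was stable, then given 2 µM ABA. Chamber settings: 200 µmol m−2 s−1 light (90% red, 10% blue), 22 °C, 75% RH, 400 ppm CO2, […]. Time-resolved gsw reported as mean ± s.d. of at least three biological replicates.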

[1] = cited from earlier work
[2] = test system: H2O2 accumulation in rosette leaves; assay: DAB staining of H2O2 in leaves; format: in vivo, Arabidopsis thaliana; conditions: 2 h
How it was run: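 Four-week-old rosette leaves treated 2 h with test peptide (100 µM) or hormone control (1 µM), then immersed in freshly prepared 100 µg/ml DAB in the dark for 8 h. Fixed and bleached in ethanol/acetic acid/glycerol (3:1:1), rinsed with distilled water, and photographed on a white background for H2O2 staining.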

SRK2D = assay: Protein mobility shift assay; format: cell-based, Arabidopsis thaliana; conditions: wild type protoplasts, 1 μM, 30 min, Phos-Tag; diminished by phosphatase
How it was run: (§1)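 Mesophyll protoplasts (6 × 10^4) transfected with 10 µg 35S::kinase-GFP plasmid and kept 18 h at 21 °C in W5 under continuous light. Treated with 1 µM peptide or ABA for up to 30 min, frozen, ground and lysed (Tris pH 7.5 buffer). Cleared lysate run on Phos-Tag SDS-PAGE and blotted with anti-GFP; tubulin as internal control. For dephosphorylation, lysate incubated with λ-phosphatase at 30 °C for 30 min, with or without NaF/NaVO3 inhibitors.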

SRK2E = assay: Protein mobility shift assay; format: cell-based, Arabidopsis thaliana; conditions: wild type protoplasts, 1 μM, 30 min, Phos-Tag; diminished by phosphatase
How it was run: as §1

[3] = test system: stomata (guard cells) of Arabidopsis leaves; assay: Stomatal aperture measurement; format: cell-based, Arabidopsis thaliana
How it was run: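 Abaxial epidermis peeled from leaves of 3–4-week-old plants. Pore width and length measured by light microscopy and expressed as W/L ratio. n = 15 per time point, at least three independent experiments.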

[4] = test system: Arabidopsis seedlings (primary root); assay: Primary root growth inhibition / LRR-RLK screening; format: in vivo, Arabidopsis thaliana; conditions: 0.75 µM CLE5p
How it was run: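 Arabidopsis lrr-rlk mutant seedlings were germinated on 1/2MS agar for 3 days. They were then transferred to 1/2MS agar containing 0.75 µM test peptide. Primary root length was measured after 3 days of peptide treatment.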

[5] = molecular target: BAM1 extracellular domain; assay: Isothermal titration calorimetry; format: binding, Arabidopsis thaliana; conditions: read-out: dissociation constant (Kd); ITC, MicroCal ITC200, 37 °C, 1 mM CLE5p into 0.1 mM GST-BAM1, 20 mM Tris-HCl pH 7.5, 25 mM NaCl, 5% glycerol; One Set of Sites; ± fitting errors; repeated twice
How it was run: (§2)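 Recombinant GST-fused receptor protein, gel-filtered into titration buffer, titrated at 37 °C with sequential injections of test peptide at 180 s intervals. Cell stirred at 800 rpm, reference power 5 µcal/s. GST alone served as negative control. Data fitted to a one-set-of-sites model to give Kd, stoichiometry N, ΔG, ΔH and -TΔS.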

[6] = molecular target: GHR1 extracellular domain; assay: Isothermal titration calorimetry; format: binding, Arabidopsis thaliana; conditions: read-out: dissociation constant (Kd); ITC, MicroCal ITC200, 37 °C, 1 mM CLE5p into 0.1 mM GST-GHR1, 20 mM Tris-HCl pH 7.5, 25 mM NaCl, 5% glycerol; One Set of Sites; ± fitting errors; repeated twice
How it was run: as §2

[7] = molecular target: T1, GST-BAM1 (LRR repeats of BARELY ANY MERISTEM 1, N-terminal GST fusion) (Arabidopsis thaliana); assay: ITC
T1 sequence (O49545 whole entry, looked up): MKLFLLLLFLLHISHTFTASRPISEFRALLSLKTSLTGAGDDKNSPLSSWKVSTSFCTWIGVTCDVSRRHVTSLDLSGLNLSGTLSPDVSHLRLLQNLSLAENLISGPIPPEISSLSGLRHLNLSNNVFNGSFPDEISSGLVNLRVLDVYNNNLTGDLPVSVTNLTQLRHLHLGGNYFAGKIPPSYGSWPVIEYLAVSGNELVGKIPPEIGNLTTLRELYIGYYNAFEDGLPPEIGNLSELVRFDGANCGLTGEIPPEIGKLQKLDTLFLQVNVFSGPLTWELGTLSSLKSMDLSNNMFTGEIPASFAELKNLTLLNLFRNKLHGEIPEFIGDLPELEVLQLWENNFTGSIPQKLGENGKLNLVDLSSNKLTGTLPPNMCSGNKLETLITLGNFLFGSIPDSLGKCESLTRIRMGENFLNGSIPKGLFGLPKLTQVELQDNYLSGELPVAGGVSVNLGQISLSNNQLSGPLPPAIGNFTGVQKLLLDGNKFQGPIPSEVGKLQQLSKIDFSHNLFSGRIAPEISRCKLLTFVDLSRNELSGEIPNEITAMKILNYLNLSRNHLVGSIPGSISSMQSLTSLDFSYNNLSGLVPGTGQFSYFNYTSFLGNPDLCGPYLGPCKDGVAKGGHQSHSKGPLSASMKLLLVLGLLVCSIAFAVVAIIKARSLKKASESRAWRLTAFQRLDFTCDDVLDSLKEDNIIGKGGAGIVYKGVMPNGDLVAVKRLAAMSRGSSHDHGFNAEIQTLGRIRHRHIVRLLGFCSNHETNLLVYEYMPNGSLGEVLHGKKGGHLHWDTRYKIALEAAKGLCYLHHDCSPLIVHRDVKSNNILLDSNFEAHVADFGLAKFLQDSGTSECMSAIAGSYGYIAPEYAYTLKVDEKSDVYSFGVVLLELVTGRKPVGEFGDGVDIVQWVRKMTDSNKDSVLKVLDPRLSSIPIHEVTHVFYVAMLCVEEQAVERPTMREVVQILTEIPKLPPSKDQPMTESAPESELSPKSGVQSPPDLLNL

[8] = molecular target: T2, GST-GHR1 (LRR repeats of GUARD CELL HYDROGEN PEROXIDE-… 1, N-terminal GST fusion) (Arabidopsis thaliana); assay: ITC
T2 sequence (C0LGQ9 whole entry, looked up): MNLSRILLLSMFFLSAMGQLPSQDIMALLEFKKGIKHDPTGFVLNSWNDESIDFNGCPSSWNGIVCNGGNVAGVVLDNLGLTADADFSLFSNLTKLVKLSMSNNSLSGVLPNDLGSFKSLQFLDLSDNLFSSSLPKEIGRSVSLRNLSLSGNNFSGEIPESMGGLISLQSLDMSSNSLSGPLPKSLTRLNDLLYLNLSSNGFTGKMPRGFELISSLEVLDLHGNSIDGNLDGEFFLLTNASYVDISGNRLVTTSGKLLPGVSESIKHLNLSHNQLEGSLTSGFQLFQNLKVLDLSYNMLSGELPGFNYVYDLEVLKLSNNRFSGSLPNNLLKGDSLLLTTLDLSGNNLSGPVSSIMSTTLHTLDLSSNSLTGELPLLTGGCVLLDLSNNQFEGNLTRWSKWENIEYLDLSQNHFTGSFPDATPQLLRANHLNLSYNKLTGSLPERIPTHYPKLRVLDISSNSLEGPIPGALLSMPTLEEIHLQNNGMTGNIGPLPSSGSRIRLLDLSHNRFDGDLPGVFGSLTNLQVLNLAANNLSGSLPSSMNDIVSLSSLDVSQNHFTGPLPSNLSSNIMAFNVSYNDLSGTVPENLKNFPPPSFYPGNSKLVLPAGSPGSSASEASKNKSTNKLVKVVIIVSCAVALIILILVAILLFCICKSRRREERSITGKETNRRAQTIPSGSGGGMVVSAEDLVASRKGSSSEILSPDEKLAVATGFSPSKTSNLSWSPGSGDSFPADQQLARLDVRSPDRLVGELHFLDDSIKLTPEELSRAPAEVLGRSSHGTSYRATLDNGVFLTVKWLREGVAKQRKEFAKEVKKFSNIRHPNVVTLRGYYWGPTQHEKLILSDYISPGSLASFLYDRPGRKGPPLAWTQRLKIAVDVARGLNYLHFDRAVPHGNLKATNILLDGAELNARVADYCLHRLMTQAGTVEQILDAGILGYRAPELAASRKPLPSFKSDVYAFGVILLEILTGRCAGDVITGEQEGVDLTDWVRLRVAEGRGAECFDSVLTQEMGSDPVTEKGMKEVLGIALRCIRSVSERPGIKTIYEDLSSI

Q: For `CC1=CC(=O)CC(C)(C)[C@@]1(O)/C=C/C(C)=C\C(=O)O` [ABA, abscisic acid], which “stomatal conductance response to ABA” value (Arabidopsis leaves; 35S::SRK2E(Triple A)/srk2e leaves, 2 µM ABA) is on record?
A: The value was “insensitive to the ABA treatment”.

Q: What about the “stomatal conductance response to ABA” value (Arabidopsis leaves; 35S::SRK2E/srk2e leaves, 2 µM ABA, compared to srk2e) of the same molecule?
A: The value was “decreased rapidly”.

Q: What about the “stomatal conductance response to ABA” value (Arabidopsis leaves; bam1-3, ghr1, bam1-3ghr1 leaves, 2 µM ABA) of the same molecule?
A: Its value is “insensitive to the ABA-induced reduction of stomatal conductance”.

Q: And the “stomatal conductance response to ABA” value (Arabidopsis leaves; cle5-1 leaves, 2 μM ABA)?
A: The value was “insensitive to ABA treatment”.

Q: And the “stomatal conductance response to ABA” value (Arabidopsis leaves; pGC1::CLE5/cle5-1 leaves (stomata-specific CLE5), 2 μM ABA)?
A: Its value is “sufficient to elicit ABA-induced stomatal closure”.

Q: What about the “stomatal conductance response to ABA” value (Arabidopsis leaves; wild type and pCLE5::CLE5/cle5-1 leaves, 2 μM ABA) of the same molecule?
A: The value was “began to close their stomata promptly after ABA application”.

Q: What about the stomatal closure [1] of the same molecule?
A: Its stomatal closure is “induce rapid stomatal closure”.

Q: What about the “H2O2 accumulation (DAB staining)” value ([2]; 1 µM ABA) of the same molecule?
A: Its value is “induced H2O2 accumulation”.

Q: What about the “SRK2D-GFP mobility shift (phosphorylation)” value (SRK2D) of the same molecule?
A: The value was “a distinct band shift was detected”.

Q: And the “SRK2E-GFP mobility shift (phosphorylation)” value (SRK2E)?
A: Its value is “a distinct band shift was detected”.

Q: What about the stomatal closure ([3]; cle5-1 and bam1-3ghr1 leaves, 2 µM ABA, 30 min) of the same molecule?
A: The stomatal closure was “failed to induce stomatal closure”.

Q: With “CLE25p: root-derived CLE peptide transported from roots to leaves (RKVPNGPDPIHN; ends and bridges not checked; UniProt Q8LFL4 58-69, looked up)” as the molecule, how does the drought stress response ([1]; root-derived, transported from roots to leaves) read?
A: The drought stress response was “promotes drought stress resistance by stimulating ABA biosynthesis”.

Q: Which results are given for “CLE5p: mature CLE5 dodecapeptide, hydroxyproline at residues 4 and 7, non-arabinosylated (RVS[Hyp]GG[Hyp]DPQHH)”?
A: root growth inhibition, in words ([4]; bam1-3, ghr1, bam1-3ghr1 seedlings): Neither single bam1-3 and ghr1 nor double bam1-3ghr1 mutants showed significant growth defects; root growth inhibition, in words ([4]; bam3 and wild type seedlings): sensitive to the CLE5p-induced root growth inhibition; Kd [5]: 2.52 µM; H2O2 accumulation (DAB staining) ([2]; 100 µM CLE5p, detached leaves): no hydrogen peroxide (H2O2) accumulation; Kd [6]: 7.39 µM; stomatal closure ([3]; rbohDrbohF double mutant leaves): induced stomatal closure

Q: Which Kd [7] does the source give for RVS[Hyp]GG[Hyp]DPQHH [CLE5 dodecapeptide (CLE5p)] here?
A: The Kd was 2.52 µM.

Q: What about the Kd [8] of the same molecule?
A: Its Kd is 7.39 µM.
